In brackets after ≈: the same amount, converted by molar mass. Each block holds one molecule with its values, some of them ahead of it. Activity calls are given as the source filed them. No cut-off for these calls is given here.
Key:
[1] = Unbound intrinsic clearance in rat hepatocytes; type: ADME, cell-based, Hepatocyte
[2] = Modulation of gamma-secretase in human H4 cells expressing human APP751 assessed as inhibition of amyloid beta 42 production incubated overnight by sandwich ELISA; type: cell-based; conditions: Homo sapiens
How it was run: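 Aβ42 EC50 in H4 cells overexpressing WT human APP751; each value is the average of n > 2 assays, each run in duplicate.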

[3] = Total drug level in rat brain at 30 mg/kg, po measured at 6 hrs post dose; type: ADME, organism-based; conditions: read-out: Drug uptake
How it was run: (§1)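 Single oral dose of 30 mg/kg; brain (mouse, rat) and rat CSF Aβ42 and Aβ37 measured 6 h post-dose, expressed relative to vehicle; total and free brain drug levels and brain:plasma ratio taken at the same time.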

Cytochrome P450 2C8 = molecular target: T1, Cytochrome P450 2C8 (Homo sapiens, UniProt P10632); experiment: Inhibition of CYP2C8 (unknown origin); type: ADME
T1 sequence (P10632 whole entry): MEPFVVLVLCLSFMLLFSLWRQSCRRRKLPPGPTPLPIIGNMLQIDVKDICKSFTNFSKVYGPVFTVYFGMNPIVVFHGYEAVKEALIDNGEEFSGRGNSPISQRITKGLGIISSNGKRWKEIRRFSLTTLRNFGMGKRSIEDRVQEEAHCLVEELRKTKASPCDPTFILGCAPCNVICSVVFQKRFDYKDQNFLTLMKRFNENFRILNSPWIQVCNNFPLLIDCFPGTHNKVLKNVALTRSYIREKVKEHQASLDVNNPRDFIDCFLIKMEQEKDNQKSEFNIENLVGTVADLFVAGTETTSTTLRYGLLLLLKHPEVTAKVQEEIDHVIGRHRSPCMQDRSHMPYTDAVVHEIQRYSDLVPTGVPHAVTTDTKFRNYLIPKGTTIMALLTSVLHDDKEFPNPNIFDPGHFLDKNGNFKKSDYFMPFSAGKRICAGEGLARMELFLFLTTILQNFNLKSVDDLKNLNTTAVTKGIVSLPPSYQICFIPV

Cytochrome P450 3A4 [4] = molecular target: T2, Cytochrome P450 3A4 (Homo sapiens, UniProt P08684); experiment: Time dependent inhibition of CYP3A4 (unknown origin) at 5 to 25 uM; type: ADME
T2 sequence (P08684 whole entry): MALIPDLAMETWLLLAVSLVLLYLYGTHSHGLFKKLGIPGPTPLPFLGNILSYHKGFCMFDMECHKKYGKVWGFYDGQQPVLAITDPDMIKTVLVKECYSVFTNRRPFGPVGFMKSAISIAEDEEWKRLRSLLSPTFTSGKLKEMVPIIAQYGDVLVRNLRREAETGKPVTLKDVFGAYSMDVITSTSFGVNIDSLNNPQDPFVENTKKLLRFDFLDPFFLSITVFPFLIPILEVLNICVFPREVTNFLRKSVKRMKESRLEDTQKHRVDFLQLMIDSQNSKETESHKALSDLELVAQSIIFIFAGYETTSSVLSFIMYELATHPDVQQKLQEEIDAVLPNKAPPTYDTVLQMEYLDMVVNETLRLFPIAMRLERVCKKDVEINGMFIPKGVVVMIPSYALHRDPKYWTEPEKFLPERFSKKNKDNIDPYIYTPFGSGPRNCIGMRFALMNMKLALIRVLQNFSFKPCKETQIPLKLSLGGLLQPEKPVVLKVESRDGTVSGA

[5] = Cmax in Wistar rat at 10 mg/kg, po; type: ADME, organism-based; set-up: dose 10 mg/kg, route oral; conditions: in vivo
How it was run: (§2)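 Oral dosing; AUC and Cmax taken from the p.o. administration; bioavailability (%F) calculated from p.o. and i.v. data.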

Cytochrome P450 3A4 [6] = molecular target: T2, Cytochrome P450 3A4; experiment: Inhibition of CYP3A4 (unknown origin); type: ADME
TK6 [7] = experiment: Genotoxicity in p53-competent human TK6 cells in absence of S9 fraction by GADD45alpha GFP reporter assay; type: toxicity, cell-based
How it was run: (§3)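 GreenScreen GADD45alpha-GFP reporter assay in human cells, run externally.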

[8] = Permeability from apical to basolateral side in human Caco2 cells; type: ADME, cell-based; conditions: Caco-2, read-out: permeability
How it was run: (§4)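 Caco-2 monolayer assay; apical-to-basolateral permeability (cm/s) and efflux ratio used to judge P-gp efflux potential.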

Cytochrome P450 2C19 = Cytochrome P450 2C19 (Homo sapiens, UniProt P33261); experiment: Inhibition of CYP2C19 (unknown origin); type: ADME
Chain of Cytochrome P450 2C19 (P33261 whole entry): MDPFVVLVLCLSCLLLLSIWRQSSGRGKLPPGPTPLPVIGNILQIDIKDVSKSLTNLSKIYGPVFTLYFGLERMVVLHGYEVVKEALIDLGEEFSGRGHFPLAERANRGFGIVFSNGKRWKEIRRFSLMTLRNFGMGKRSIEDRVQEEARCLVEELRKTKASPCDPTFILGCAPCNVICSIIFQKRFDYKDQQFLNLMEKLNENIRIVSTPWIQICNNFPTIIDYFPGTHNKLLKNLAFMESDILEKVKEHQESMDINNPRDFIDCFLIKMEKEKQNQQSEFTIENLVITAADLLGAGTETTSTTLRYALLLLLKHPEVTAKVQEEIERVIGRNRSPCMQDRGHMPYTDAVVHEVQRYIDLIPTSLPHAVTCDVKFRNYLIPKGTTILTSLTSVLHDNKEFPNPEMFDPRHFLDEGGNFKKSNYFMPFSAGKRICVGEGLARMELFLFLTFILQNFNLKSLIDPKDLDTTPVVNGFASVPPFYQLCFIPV

Cytochrome P450 2D6 = Cytochrome P450 2D6 (Homo sapiens, UniProt P10635); experiment: Inhibition of CYP2D6 (unknown origin); type: ADME
Chain of Cytochrome P450 2D6 (P10635 whole entry): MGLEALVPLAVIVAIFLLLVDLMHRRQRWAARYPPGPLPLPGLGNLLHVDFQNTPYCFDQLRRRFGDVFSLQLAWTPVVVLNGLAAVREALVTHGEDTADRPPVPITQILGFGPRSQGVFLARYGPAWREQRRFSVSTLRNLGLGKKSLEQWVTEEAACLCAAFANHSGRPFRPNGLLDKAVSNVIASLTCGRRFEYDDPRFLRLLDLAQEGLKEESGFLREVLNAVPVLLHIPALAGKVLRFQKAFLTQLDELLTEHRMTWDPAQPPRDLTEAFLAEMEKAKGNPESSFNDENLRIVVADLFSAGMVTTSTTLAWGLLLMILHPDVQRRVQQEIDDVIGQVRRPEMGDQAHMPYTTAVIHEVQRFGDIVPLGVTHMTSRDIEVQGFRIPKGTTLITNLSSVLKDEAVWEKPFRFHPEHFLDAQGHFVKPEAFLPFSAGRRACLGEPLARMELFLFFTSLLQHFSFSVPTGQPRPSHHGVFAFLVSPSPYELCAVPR

Mus musculus [9] = experiment: Increase in amyloid beta 37 levels in mouse brain at 30 mg/kg, po measured at 0.5 to 24 hrs post dose by ELISA relative to control
[10] = Oral bioavailability in Wistar rat at 10 mg/kg; type: ADME, organism-based; conditions: in vivo; how it was run: as §2
Cytochrome P450 2C9 = Cytochrome P450 2C9 (Homo sapiens, UniProt P11712); experiment: Inhibition of CYP2C9 (unknown origin); type: ADME
Chain of Cytochrome P450 2C9 (P11712 whole entry): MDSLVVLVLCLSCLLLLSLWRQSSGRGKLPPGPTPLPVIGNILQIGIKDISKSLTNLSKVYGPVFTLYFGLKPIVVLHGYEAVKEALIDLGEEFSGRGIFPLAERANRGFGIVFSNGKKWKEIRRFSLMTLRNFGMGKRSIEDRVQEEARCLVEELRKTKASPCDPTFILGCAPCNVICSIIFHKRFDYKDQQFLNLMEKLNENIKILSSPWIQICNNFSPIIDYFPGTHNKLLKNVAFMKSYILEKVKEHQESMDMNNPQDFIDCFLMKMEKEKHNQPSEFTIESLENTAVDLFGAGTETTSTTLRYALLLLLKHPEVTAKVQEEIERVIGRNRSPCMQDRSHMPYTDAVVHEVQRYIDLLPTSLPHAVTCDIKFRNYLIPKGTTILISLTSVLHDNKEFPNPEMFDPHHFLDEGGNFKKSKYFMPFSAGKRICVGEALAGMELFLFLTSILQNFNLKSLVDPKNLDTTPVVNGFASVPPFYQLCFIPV

Mus musculus [11] = experiment: Decrease in amyloid beta 42 in mouse brain at 30 mg/kg, po administered as single dose after 0.5 to 24 hrs; type: functional
Rattus norvegicus [12] = experiment: Increase in amyloid beta 37 levels in rat CSF at 30 mg/kg, po measured at 6 hrs post dose by ELISA relative to control; type: functional; how it was run: as §1
Cynomolgus monkey [13] = experiment: Oral bioavailability in Cynomolgus monkey at 10 mg/kg; type: ADME, organism-based, Macaca fascicularis; conditions: in vivo; how it was run: as §2
Mus musculus [14] = experiment: Reduction in amyloid beta 42 levels in mouse brain at 30 mg/kg, po measured at 6 hrs post dose by ELISA; type: functional; how it was run: as §1
[15] = Efflux ratio of permeability in human Caco2 cells; type: ADME, cell-based; conditions: Caco-2; how it was run: as §4
[16] = Cytotoxicity against human HepG2 cells assessed as reduction in cell viability by measuring ATP; conditions: read-out: TC50 (the source's name)
[17] = Half life in Cynomolgus monkey at 1 mg/kg, iv; type: ADME, organism-based, Macaca fascicularis; conditions: in vivo
How it was run: (§5)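 Intravenous dosing at 1 mg/kg; half-life, steady-state volume of distribution and clearance derived from the i.v. administration.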

[18] = Volume of distribution at steady state in Wistar rat at 1 mg/kg, iv; type: ADME, organism-based; conditions: in vivo, read-out: Vdss; how it was run: as §5
Mus musculus [19] = experiment: Decrease in amyloid beta 42 AUC(1 to 24 hrs) in mouse brain at 30 mg/kg, po administered as single dose after 0.5 to 24 hrs; type: functional
[20] = Aqueous solubility of compound in phosphate buffer at pH 7.4 after 90 mins; type: physicochemical
How it was run: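 Kinetic solubility method in pH 7.4 phosphate buffer, incubated 90 min at room temperature.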

Rattus norvegicus [21] = experiment: Reduction in amyloid beta 42 levels in rat brain at 30 mg/kg, po measured at 6 hrs post dose by ELISA; type: functional; how it was run: as §1
[22] = Ratio of drug level in brain to plasma in mouse at 30 mg/kg, po measured at 6 hrs post dose; type: ADME, organism-based; conditions: read-out: BPR; how it was run: as §1
[23] = Half life in Wistar rat at 1 mg/kg, iv; type: ADME, organism-based; conditions: in vivo; how it was run: as §5
[24] = Total drug level in mouse brain at 30 mg/kg, po measured at 6 hrs post dose; type: ADME, organism-based; conditions: read-out: Drug uptake; how it was run: as §1
Mus musculus [25] = experiment: Increase in amyloid beta 37 levels in mouse brain at 30 mg/kg, po measured at 6 hrs post dose by ELISA relative to control; type: functional; how it was run: as §1
TK6 [26] = experiment: Genotoxicity in p53-competent human TK6 cells in presence of S9 fraction by GADD45alpha GFP reporter assay; type: toxicity, cell-based; how it was run: as §3
Rattus norvegicus [27] = experiment: Increase in amyloid beta 37 levels in rat brain at 30 mg/kg, po measured at 6 hrs post dose by ELISA relative to control; type: functional; how it was run: as §1
[28] = Cmax in Cynomolgus monkey at 10 mg/kg, po; type: ADME, organism-based, Macaca fascicularis; set-up: dose 10 mg/kg, route oral; conditions: in vivo; how it was run: as §2
[29] = Clearance in Wistar rat at 1 mg/kg, iv; type: ADME, organism-based; conditions: in vivo; how it was run: as §5
[30] = Volume of distribution at steady state in Cynomolgus monkey at 1 mg/kg, iv; type: ADME, organism-based, Macaca fascicularis; conditions: in vivo, read-out: Vdss; how it was run: as §5
Rattus norvegicus [31] = experiment: Reduction in amyloid beta 42 levels in rat CSF at 30 mg/kg, po measured at 6 hrs post dose by ELISA; type: functional; how it was run: as §1
Brain [32] = experiment: Unbound drug level in rat brain at 30 mg/kg, po measured at 6 hrs post dose; type: ADME, organism-based; conditions: in vivo; how it was run: as §1
Brain [33] = experiment: Unbound drug level in mouse brain at 30 mg/kg, po measured at 6 hrs post dose; type: ADME, organism-based; conditions: in vivo; how it was run: as §1
Cytochrome P450 1A2 = molecular target: T3, Cytochrome P450 1A2 (Homo sapiens, UniProt P05177); experiment: Inhibition of CYP1A2 (unknown origin); type: ADME
T3 sequence (P05177 whole entry): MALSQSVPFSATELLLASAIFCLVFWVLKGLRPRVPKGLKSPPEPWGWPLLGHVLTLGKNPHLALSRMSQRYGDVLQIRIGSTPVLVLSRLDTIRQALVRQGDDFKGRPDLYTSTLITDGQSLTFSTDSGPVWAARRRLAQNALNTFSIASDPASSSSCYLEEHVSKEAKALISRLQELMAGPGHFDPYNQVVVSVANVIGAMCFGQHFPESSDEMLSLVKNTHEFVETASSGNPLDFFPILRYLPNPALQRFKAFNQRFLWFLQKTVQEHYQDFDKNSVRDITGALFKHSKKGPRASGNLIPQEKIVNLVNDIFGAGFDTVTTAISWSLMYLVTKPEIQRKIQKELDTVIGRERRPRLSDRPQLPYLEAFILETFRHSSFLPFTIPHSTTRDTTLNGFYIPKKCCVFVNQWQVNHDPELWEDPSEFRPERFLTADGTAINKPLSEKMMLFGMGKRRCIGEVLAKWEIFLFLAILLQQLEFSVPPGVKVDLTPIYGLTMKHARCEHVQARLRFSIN

Cynomolgus monkey [34] = experiment: AUClast in Cynomolgus monkey at 10 mg/kg, po; type: ADME, organism-based, Macaca fascicularis; set-up: dose 10 mg/kg, route oral, time 0 - last; conditions: in vivo; how it was run: as §2
[35] = AUClast in Wistar rat at 10 mg/kg, po; type: ADME, organism-based; set-up: dose 10 mg/kg, route oral, time 0 - last; conditions: in vivo; how it was run: as §2
[36] = molecular target: Voltage-gated inwardly rectifying potassium channel KCNH2 (Homo sapiens, UniProt Q12809); experiment: Inhibition of human ERG by patch clamp assay
Chain of Voltage-gated inwardly rectifying potassium channel KCNH2 (Q12809 whole entry): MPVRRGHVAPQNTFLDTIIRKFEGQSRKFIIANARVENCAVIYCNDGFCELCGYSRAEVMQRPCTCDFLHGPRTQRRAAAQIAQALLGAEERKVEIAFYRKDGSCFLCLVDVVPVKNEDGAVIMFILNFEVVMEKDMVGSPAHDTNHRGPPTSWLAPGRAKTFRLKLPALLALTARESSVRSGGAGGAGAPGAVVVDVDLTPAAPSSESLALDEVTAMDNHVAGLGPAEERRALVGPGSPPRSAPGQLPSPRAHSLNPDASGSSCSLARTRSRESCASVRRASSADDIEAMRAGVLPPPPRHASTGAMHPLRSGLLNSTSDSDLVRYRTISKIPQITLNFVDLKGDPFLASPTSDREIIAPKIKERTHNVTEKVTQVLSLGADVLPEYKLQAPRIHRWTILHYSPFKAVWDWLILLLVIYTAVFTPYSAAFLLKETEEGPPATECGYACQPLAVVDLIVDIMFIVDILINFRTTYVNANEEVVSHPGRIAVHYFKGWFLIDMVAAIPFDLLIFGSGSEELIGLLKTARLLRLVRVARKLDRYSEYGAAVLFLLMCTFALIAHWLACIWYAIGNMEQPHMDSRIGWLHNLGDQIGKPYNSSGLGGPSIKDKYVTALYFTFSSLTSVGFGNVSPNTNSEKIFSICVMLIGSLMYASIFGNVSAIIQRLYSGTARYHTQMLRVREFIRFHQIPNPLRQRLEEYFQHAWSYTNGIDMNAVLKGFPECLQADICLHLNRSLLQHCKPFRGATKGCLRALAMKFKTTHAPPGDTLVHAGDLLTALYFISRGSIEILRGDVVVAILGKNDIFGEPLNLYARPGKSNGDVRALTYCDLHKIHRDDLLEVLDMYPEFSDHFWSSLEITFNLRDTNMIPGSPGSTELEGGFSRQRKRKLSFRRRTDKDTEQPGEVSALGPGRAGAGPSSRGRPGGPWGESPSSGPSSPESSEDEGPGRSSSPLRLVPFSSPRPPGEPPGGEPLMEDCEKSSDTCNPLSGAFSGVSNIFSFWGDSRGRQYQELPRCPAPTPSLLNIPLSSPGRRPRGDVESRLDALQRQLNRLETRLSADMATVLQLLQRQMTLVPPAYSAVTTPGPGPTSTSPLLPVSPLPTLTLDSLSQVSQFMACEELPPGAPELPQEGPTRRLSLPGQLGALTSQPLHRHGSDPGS
How it was run: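 Functional patch clamp assay of hERG current; IC50 derived.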

Structure (SMILES): COc1nc(C2=NOC[C@H](c3cc4ccccc4o3)N2)ccc1-n1cnc(C)c1
concentration at 6 h [3]: 13.7 µM
IC50 (Cytochrome P450 2C8): > 25 µM
TDI (Cytochrome P450 3A4 [4]): Not Active
Cmax [5]: 7.3 µM
IC50 (Cytochrome P450 3A4 [6]): 25 µM
Activity (TK6 [7]): Non-Toxic
Papp A→B [8]: 10 ×10⁻⁶ cm/s
IC50 (Cytochrome P450 2C19): 17 µM
IC50 (Cytochrome P450 2D6): 2 µM
fold change (FC) (Mus musculus [9]): 3.1
bioavailability [10]: 93%
IC50 (Cytochrome P450 2C9): 8 µM
Imax (Mus musculus [11]): 45%
fold change (FC) (Rattus norvegicus [12]): 20
F (Cynomolgus monkey [13]): 136%
inhibition in vivo at 30 mg/kg (Mus musculus [14]): 43%
efflux ratio [15]: 1.1
CC50 [16]: > 72 µM
half-life [17]: 1.5 h
Vd [18]: 1 L/kg
inhibition in vivo at 30 mg/kg (Mus musculus [19]): 34%
solubility at 1.5 h [20]: 84 µM (≈ 32.7 µg/mL)
inhibition in vivo at 30 mg/kg (Rattus norvegicus [21]): 30%
Kp at 6 h [22]: 1.5
half-life [23]: 2.2 h
concentration at 6 h [24]: 29.8 to 30 µM
fold change (FC) (Mus musculus [25]): 3.2
Activity (TK6 [26]): Non-Toxic
CL free [1]: 84 mL/min/kg
fold change (FC) (Rattus norvegicus [27]): 2.5
Cmax [28]: 11 µM
clearance [29]: 5.8 mL/min/kg
Vd [30]: 0.9 L/kg
inhibition in vivo at 30 mg/kg (Rattus norvegicus [31]): 58%
Drug uptake(free) (Brain [32]): 156 nM
Drug uptake(free) (Brain [33]): 427 nM
IC50 (Cytochrome P450 1A2): 3 µM
AUClast (Cynomolgus monkey [34]): 8.1 µM·h
AUC(0-t) [35]: 67.8 µM·h
EC50 [2]: 0.035 µM
IC50 [36]: 15 µM

Structure (SMILES): COc1cc(C2=NOC[C@H](COc3ccc(Cl)cc3C(F)(F)F)N2)ccc1-n1cnc(C)c1
Activity (Mus musculus [14]): inactive
EC50 [2]: 0.109 µM

Structure (SMILES): COc1nc(C2=NOC[C@@H]3[C@H](Oc4ccc(F)cc4C)CCCN23)ccc1-c1ccnc(C)c1
EC50 [2]: 0.24 µM

Structure (SMILES): COc1cc(C2=NOC[C@@H](COc3ccc(F)cc3C)N2)ccc1-c1ccnc(C)c1
Activity (Mus musculus [14]): inactive
EC50 [2]: 6.45 µM

The next lines start with the values.

CL free [1]: 1906 mL/min/kg
EC50 [2]: 0.051 µM
Structure (SMILES): COc1nc(C2=NOC[C@H](COc3ccc(F)cc3C)N2)ccc1-n1cnc(C)c1

CL free [1]: 4105 mL/min/kg
EC50 [2]: 0.072 µM
Structure (SMILES): COc1nc(C2=NOC[C@H](COc3ccc(F)cc3C)N2)ccc1-n1cnc(Cl)c1
